From ChEMBL document CHEMBL4706482, “Structural optimization of aminopyrimidine-based CXCR4 antagonists” (Eur J Med Chem, 2020)
Active and inactive are the calls of the source. The rule behind the calls is not given here.

What was measured:
[1] = target: T1, C-X-C chemokine receptor type 4 (Homo sapiens, UniProt P61073); assay: Antagonist activity at CXCR4 in human HPBALL cells assessed as inhibition of APC-conjugate clone 12G5 antibody signal incubated for 3 hrs by flow cytometric analysis; type: cell-based
Target sequence in this assay (P61073 whole entry): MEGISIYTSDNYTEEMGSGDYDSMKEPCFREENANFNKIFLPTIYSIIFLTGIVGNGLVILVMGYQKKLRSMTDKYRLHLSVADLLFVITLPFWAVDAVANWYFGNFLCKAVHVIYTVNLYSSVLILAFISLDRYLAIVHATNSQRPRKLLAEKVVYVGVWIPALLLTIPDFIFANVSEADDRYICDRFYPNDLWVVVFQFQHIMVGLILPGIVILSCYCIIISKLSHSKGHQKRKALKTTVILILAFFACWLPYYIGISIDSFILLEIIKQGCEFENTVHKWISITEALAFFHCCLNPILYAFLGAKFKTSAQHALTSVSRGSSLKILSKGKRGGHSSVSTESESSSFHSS

CYP3A4 = CYP3A4 (Homo sapiens, UniProt P08684); assay: Inhibition of CYP3A4 in human liver microsomes using midazolam as substrate at 10 uM preincubated for 10 mins followed by NADPH addition and measured after 10 mins by LC-MS/MS analysis relative to control; type: ADME; conditions: probe midazolam, time 20 min
How it was run: (§1)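 Human liver microsomes 0.2 mg/mL in 100 mM phosphate, pH 7.4, compound 10 µM, probe substrate midazolam 1 µM (CYP3A4) or dextromethorphan 5 µM (CYP2D6). After a 10 min preincubation, reaction started with 1 mM NADPH, 37 °C for 10 min, then stopped with cold acetonitrile. Metabolites quantified by LC-MS/MS. Triplicate incubations.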

[2] = Apparent permeability across apical to basal side in human Caco2 cells at 10 uM after 90 mins by LC-MS/MS analysis; type: ADME, cell-based; conditions: Caco-2
How it was run: (§2)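 Caco-2 cells grown 21–28 days on polycarbonate inserts. TEER and Lucifer Yellow checked before and after the assay. Compound at 10 µM in HBSS with 25 mM HEPES, pH 7.4, tested A-B and B-A, 37 °C for 90 min. Samples quantified by LC-MS/MS against a standard curve.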

MEF = assay: Cytotoxicity against MEF cells assessed as reduction in cell viability up to 1000 nM by CellTiter-Glo assay; type: cell-based; conditions: mouse
How it was run: (§3)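 Cell viability measured with CellTiter-Glo ATP luminescence at compound concentrations up to 1000 nM.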

[3] = Intrinsic clearance in rat liver microsomes at 1 uM preincubated for 10 mins followed by NADPH addition and measured up to 60 mins by LC-MS/MS analysis; type: ADME, Microsome; conditions: time <=70 min, read-out: CLH
[4] = target: T2, C-X-C chemokine receptor type 1 (Homo sapiens) (UniProt P25024); assay: Antagonist activity at CXCR1 (unknown origin) stably expressed in HEK293 cells assessed as reduction in IL-8-induced intracellular calcium change up to 10000 nM incubated for 15 mins followed by IL-8-stimulation and measured after 15 mins by cAMP-d2/Eu-Anti-cAM based fluorescence assay; type: functional, cell-based; conditions: dose nM <=10000, time 30.0 min, in the assay text read “intracellular cAMP change” for “intracellular calcium change”
T2 sequence (whole entry): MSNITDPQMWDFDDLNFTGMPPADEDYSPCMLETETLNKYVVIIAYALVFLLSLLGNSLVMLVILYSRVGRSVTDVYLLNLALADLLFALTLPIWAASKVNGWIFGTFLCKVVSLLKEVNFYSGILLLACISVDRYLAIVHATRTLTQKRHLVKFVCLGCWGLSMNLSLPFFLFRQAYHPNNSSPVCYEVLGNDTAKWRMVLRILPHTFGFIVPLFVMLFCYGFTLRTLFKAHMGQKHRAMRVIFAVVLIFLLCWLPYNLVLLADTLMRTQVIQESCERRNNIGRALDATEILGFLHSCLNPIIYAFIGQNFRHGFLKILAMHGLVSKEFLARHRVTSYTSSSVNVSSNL
How it was run: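 HEK293 cells overexpressing CXCR1, trypsin-dissociated, 2000 cells/well. Compound in a 10-point 4-fold series, 15 min at rt, then forskolin 4.4 µM plus IL-8 100 nM (in the added solution) for 15 min at rt. cAMP measured with cAMP-d2/Eu-anti-cAMP HTRF, 60 min at rt, read at 665/615 nm.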

[5] = Efflux ratio in across basolateral to apical side over apical to basolateral side in human Caco2 cells at 10 uM after 90 mins by LC-MS/MS analysis; type: ADME, cell-based; conditions: Caco-2; how it was run: as §2
[6] = Half life in rat liver microsomes at 1 uM preincubated for 10 mins followed by NADPH addition and measured up to 60 mins by LC-MS/MS analysis; type: ADME, Microsome; conditions: time <=70 min
Hepa1-6 = assay: Cytotoxicity against […] cells assessed as reduction in cell viability up to 1000 nM by CellTiter-Glo assay; type: functional, cell-based; conditions: dose nM <=1000
[7] = Protein binding in human plasma; type: ADME, cell-free; conditions: read-out: PPB
[8] = target: Voltage-gated inwardly rectifying potassium channel KCNH2 (Homo sapiens, UniProt Q12809); assay: Inhibition of human ERG stably expressed in CHO cells after 4 mins; type: cell-based
How it was run: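 hERG-expressing CHO cells on automated QPatch. Holding potential -80 mV, 500 ms step to +20 mV, tail current measured at -50 mV, pulses every 20 s. External solution 4 mM K⁺, 1 mM Mg²⁺, 2 mM Ca²⁺. Effect quantified 4 min after compound application.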

CYP2D6 = CYP2D6 (Homo sapiens, UniProt P10635); assay: Inhibition of CYP2D6 in human liver microsomes using dextromethorphan as substrate at 10 uM preincubated for 10 mins followed by NADPH addition and measured after 10 mins by LC-MS/MS analysis relative to control; type: ADME; conditions: probe dextromethorphan, time 20 min; how it was run: as §1
L929 = assay: Cytotoxicity against mouse L929 cells assessed as reduction in cell viability up to 1000 nM by CellTiter-Glo assay; type: cell-based
[9] = Protein binding in mouse plasma; type: ADME, cell-free; conditions: read-out: PPB (converted)
[10] = target: T1, C-X-C chemokine receptor type 4; assay: Antagonist activity at CXCR4 in human CD4-positive T cells assessed as inhibition of CXCL12-induced calcium signal incubated for 20 mins by FLIPR assay; type: functional, cell-based, CD4+ve Th
Target sequence in this assay (P61073 whole entry): as the sequence (P61073 whole entry) above

[11] = target: T1, C-X-C chemokine receptor type 4; assay: Antagonist activity at CXCR4 in human MDA-MB-231 cells assessed as inhibition of CXCL12-mediated chemotaxis at 100 nM after 22 hrs by transwell assay; conditions: filed as antagonist
Target sequence in this assay (P61073 whole entry, looked up): as the sequence (P61073 whole entry) above

[12] = Protein binding in rat plasma; type: ADME, cell-free; conditions: read-out: PPB (converted)
MDA-MB-231 = assay: Cytotoxicity against human MDA-MB-231 cells assessed as reduction in cell viability up to 1000 nM by CellTiter-Glo assay; type: functional, cell-based; conditions: dose nM <=1000; how it was run: as §3
[13] = target: T3, C-C chemokine receptor type 6 (Homo sapiens) (UniProt P51684); assay: Antagonist activity at CCR6 in human CD4-positive cells assessed as inhibition of CCL20-induced calcium signal up to 10000 nM by FLIPR assay; type: functional, cell-based; conditions: CD4+ve Th, dose nM <=10000
T3 sequence (whole entry): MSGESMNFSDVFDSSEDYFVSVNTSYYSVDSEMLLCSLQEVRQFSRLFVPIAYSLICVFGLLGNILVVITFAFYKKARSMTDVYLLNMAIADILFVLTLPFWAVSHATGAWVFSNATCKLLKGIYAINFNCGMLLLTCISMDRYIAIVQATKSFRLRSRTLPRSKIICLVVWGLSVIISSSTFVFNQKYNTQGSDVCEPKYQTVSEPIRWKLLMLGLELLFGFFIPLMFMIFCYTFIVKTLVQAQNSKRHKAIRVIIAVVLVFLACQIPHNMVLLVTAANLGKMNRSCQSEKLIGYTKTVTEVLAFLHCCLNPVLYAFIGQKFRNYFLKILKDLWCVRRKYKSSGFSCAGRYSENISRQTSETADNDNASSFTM
How it was run: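 Cryopreserved activated human CD4+ CCR6-enriched T cells at 2.5×10^6/mL in HBSS/20 mM HEPES/0.005% P-104, loaded with Calcium 4 dye. Compound final 10 µM to 0.035 nM in 0.5% DMSO, followed by CCL20 stimulation. Calcium flux read on FLIPR Tetra. % effect taken relative to on-plate controls; IC50 from a four-parameter logistic fit.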

Chain of CYP3A4 (P08684 whole entry): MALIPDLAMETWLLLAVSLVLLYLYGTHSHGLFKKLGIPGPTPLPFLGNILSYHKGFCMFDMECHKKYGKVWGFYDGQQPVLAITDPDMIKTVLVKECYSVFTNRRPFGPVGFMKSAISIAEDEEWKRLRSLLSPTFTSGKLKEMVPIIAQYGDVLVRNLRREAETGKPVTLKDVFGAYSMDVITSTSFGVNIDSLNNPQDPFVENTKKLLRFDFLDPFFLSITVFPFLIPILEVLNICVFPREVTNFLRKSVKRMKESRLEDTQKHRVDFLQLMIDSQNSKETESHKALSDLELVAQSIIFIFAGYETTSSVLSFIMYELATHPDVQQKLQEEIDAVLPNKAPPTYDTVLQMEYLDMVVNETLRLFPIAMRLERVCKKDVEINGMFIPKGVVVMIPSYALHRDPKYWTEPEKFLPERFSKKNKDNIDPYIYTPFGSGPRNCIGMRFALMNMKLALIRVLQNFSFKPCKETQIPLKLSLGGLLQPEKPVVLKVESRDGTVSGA
Chain of Voltage-gated inwardly rectifying potassium channel KCNH2 (Q12809 whole entry): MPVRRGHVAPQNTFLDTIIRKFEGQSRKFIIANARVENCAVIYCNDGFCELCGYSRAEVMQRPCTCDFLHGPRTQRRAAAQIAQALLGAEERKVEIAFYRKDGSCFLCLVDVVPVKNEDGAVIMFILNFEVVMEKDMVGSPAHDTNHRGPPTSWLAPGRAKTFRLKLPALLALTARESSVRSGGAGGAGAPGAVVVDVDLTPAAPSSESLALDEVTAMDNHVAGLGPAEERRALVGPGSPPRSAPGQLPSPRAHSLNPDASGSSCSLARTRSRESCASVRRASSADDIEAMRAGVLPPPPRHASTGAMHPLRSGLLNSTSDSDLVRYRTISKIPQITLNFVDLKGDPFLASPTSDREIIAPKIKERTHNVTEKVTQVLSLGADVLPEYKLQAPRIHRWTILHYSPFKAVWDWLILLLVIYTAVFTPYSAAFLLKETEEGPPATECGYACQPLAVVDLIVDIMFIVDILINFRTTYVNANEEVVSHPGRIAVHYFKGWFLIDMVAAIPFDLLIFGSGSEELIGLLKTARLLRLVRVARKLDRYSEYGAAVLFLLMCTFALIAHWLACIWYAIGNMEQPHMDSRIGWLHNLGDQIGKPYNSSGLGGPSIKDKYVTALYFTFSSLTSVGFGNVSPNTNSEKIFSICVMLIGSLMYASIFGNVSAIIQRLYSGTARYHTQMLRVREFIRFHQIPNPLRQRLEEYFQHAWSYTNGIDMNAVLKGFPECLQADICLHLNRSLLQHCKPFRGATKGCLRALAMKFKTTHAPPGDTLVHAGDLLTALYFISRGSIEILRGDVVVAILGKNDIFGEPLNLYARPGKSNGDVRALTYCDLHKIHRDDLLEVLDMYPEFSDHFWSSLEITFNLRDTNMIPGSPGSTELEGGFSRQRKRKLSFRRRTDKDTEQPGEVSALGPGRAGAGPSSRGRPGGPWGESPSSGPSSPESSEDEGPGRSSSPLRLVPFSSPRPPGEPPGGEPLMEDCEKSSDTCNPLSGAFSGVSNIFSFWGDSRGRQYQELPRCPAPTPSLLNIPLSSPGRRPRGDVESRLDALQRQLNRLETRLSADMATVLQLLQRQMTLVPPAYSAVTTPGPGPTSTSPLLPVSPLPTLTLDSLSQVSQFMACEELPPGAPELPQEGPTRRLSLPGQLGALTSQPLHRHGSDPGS
Chain of CYP2D6 (P10635 whole entry): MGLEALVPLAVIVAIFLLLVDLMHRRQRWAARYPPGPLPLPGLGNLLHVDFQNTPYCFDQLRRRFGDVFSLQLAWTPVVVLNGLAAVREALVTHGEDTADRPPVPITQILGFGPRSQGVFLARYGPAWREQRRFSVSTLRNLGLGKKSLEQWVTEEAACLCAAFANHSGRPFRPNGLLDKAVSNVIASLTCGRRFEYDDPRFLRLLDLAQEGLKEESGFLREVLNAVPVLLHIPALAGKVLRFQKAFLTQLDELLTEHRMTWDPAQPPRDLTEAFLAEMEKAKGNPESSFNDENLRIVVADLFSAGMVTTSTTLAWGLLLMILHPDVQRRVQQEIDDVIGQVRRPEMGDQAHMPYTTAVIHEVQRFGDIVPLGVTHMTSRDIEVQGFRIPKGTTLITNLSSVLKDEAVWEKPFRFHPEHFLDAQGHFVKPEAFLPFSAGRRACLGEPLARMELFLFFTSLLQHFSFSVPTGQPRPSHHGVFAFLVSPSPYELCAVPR

Compound	IC50 [1]	further results
Cc1nc(CN(C)[C@H]2CCCc3cccnc32)cc(N2CCN(C)C[C@H]2C)n1	21 nM	–
CN1CCN(c2cc(CN(C)C3CCCc4cccnc43)nc(N3CCCC3)n2)CC1 (racemic)	> 10000 nM	–
Cc1nc(CN(C)[C@H]2CCCc3cccnc32)cc(N2CCN3CCC[C@@H]3C2)n1	30 nM	–
CCOc1nc(CN(C)C2CCCc3cccnc32)cc(N2CCN(C)CC2)n1 (racemic)	78 nM	–
CCNc1nc(CN(C)C2CCCc3cccnc32)cc(N2CCN(C)CC2)n1 (racemic)	105 nM	–
CN1CCN(c2cc(CN(C)C3CCCc4cccnc43)nc(-c3ccccc3)n2)CC1 (racemic)	2890 nM	–
Cc1nc(CN(C)[C@H]2CCCc3cccnc32)cc(N2CCN(C)CC2)n1	8.8 nM	inhibition at 10 min, 10 µM (CYP3A4): 48%; Papp A→B at 1.5 h, 10 µM [2]: 27 ×10⁻⁶ cm/s; Activity (MEF): Non-Toxic; CLint scaled at 1 µM [3]: 1570 mL/min/kg; Activity [4]: inactive; efflux ratio at 1.5 h, 10 µM [5]: 0.86; half-life at 1 µM [6]: 1.6 min; Activity (Hepa1-6): inactive; fraction unbound [7]: 0.01; IC50 [8]: 8 µM; inhibition at 10 min, 10 µM (CYP2D6): 57%; Activity (L929): Non-Toxic; fraction unbound [9]: 0.11; IC50 [10]: 0.02 nM; Activity [11]: Active; fraction unbound [12]: 0.18; Activity (MDA-MB-231): inactive; Activity [13]: inactive
Cc1nc(CN(C)C2CCCc3cccnc32)cc(N2CCN(C)CC2)n1 (racemic)	12 nM	–
CN1CCN(c2cc(CN(C)[C@H]3CCCc4cccnc43)nc(C(F)(F)F)n2)CC1	293 nM	–
CN1CCN(c2cc(CN(C)C3CCCc4cccnc43)nc(C3CC3)n2)CC1 (racemic)	23 nM	–
CC(C)Nc1nc(CN(C)C2CCCc3cccnc32)cc(N2CCN(C)CC2)n1 (racemic)	930 nM	–
CCN(Cc1cc(N2CCN(C)CC2)nc(C)n1)C1CCCc2cccnc21 (racemic)	17 nM	–
Cc1nc(CN(C)[C@H]2CCCc3cccnc32)cc(N2CCN(C)[C@H](C)C2)n1	8.3 nM	–
CC(C)c1nc(CN(C)C2CCCc3cccnc32)cc(N2CCN(C)CC2)n1 (racemic)	256 nM	–
Cc1nc(CN(C)[C@H]2CCCc3cccnc32)cc(N2CCN(C)C[C@@H]2C)n1	14 nM	–
Cc1nc(CN(C)[C@H]2CCCc3cccnc32)cc(N2CCN(C)[C@@H](C)C2)n1	14 nM	–
COc1nc(CN(C)C2CCCc3cccnc32)cc(N2CCN(C)CC2)n1 (racemic)	25 nM	–
CNc1nc(CN(C)C2CCCc3cccnc32)cc(N2CCN(C)CC2)n1 (racemic)	58 nM	–
Cc1nc(CN(CC2CC2)C2CCCc3cccnc32)cc(N2CCN(C)CC2)n1 (racemic)	51 nM	–

Compound	IC50 [1]	further results
CC(C)Oc1nc(CN(C)C2CCCc3cccnc32)cc(N2CCN(C)CC2)n1 (racemic)	151 nM	–
CN1CCN(c2cc(CN(C)C3CCCc4cccnc43)nc(N(C)CCO)n2)CC1 (racemic)	792 nM	–
Cc1nc(CN(C)[C@H]2CCCc3cccnc32)cc(N2CCN(C3CC3)CC2)n1	70 nM	–
Cc1nc(CN(C)[C@H]2CCCc3cccnc32)cc(N2C[C@@H](C)N(C)[C@@H](C)C2)n1	8.3 nM	–
CN1CCN(c2cc(CN(C)C3CCCc4cccnc43)nc(N3CCOCC3)n2)CC1 (racemic)	2440 nM	–
Cc1nc(CN(C)[C@H]2CCCc3cccnc32)cc(NCCN2CCOCC2)n1	66 nM	–
CN1CCN(c2cc(CN(C)C3CCCc4cccnc43)nc(N)n2)CC1 (racemic)	23 nM	–
CCc1nc(CN(C)C2CCCc3cccnc32)cc(N2CCN(C)CC2)n1 (racemic)	25 nM	–
Cc1nc(CN(C)[C@H]2CCCc3cccnc32)cc(N2CCN(C3COC3)CC2)n1	130 nM	–
Cc1nc(CN(C)[C@H]2CCCc3cccnc32)cc(NCCCN2CCOCC2)n1	36 nM	–
Cc1nc(CN(C)[C@H]2CCCc3cccnc32)cc(N2CCC(N3CCN(C)CC3)CC2)n1	96 nM	–
Cc1nc(CN(C)[C@H]2CCCc3cccnc32)cc(N2CCC(N3CCOCC3)CC2)n1	101 nM	–
CN1CCN(c2cc(CN(C)C3CCCc4cccnc43)nc(-c3cnn(C)c3)n2)CC1 (racemic)	1290 nM	–
Cc1nc(CN(C)[C@H]2CCCc3cccnc32)cc(N2CCN3CCC[C@H]3C2)n1	18 nM	–
CN1CCN(c2cc(CN(C)C3CCCc4cccnc43)nc(N(C)C)n2)CC1 (racemic)	> 10000 nM	–
CCN1CCN(c2cc(CN(C)[C@H]3CCCc4cccnc43)nc(C)n2)CC1	10 nM	–
Cc1nc(CN(C)C2CCCc3cccnc32)c(F)c(N2CCN(C)CC2)n1 (racemic)	12 nM	–
Cc1nc(CN(C)C2CCCc3cccnc32)c(C#N)c(N2CCN(C)CC2)n1 (racemic)	33 nM	–
Cc1nc(CN(C)[C@H]2CCCc3cccnc32)cc(N(C)CCO)n1	> 10000 nM	–
